# In ChEMBL document CHEMBL1152574, “Novel 2H-isoquinolin-3-ones as antiplasmodial falcipain-2 inhibitors” (Bioorg Med Chem, 2009):
# Key:
# Procathepsin L = Procathepsin L (Homo sapiens, UniProt P07711); test: Inhibition of human cathepsin L
# Plasmodium falciparum = test: Antiplasmodial activity against Plasmodium falciparum FcBR; assay type: functional, organism-based; settings: FCBR/Columbia
# Procedure, shortened: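 Synchronized ring-stage parasites (strain FCBR) grown in human RBC (A Rh+), RPMI 1640 with 25 mM HEPES, 20 mM bicarbonate, 0.5% AlbuMAX I, 2.5% hematocrit, 37 °C under 94% N₂/1% O₂/5% CO₂; plated at 1% parasitemia with compounds (DMSO stock diluted 10-fold in 50% ethanol), 100–0.0488 µM, in quadruplicate; 50% ethanol as negative control; dose-dependent effect on development quantified.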
# [1] = Inhibition of Plasmodium falciparum falcipain-2
# Procedure, shortened: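 Recombinant FP-2 in 100 mM sodium acetate pH 5.5, 10 mM DTT, substrate Cbz-Phe-Arg-AMC; reversibility screen at 100 µM with E-64 control, then continuous progress-curve assays with 0–100 µM inhibitor; fluorescence ex 365/em 460 nm; run twice; Ki from Dixon plot, corrected to zero substrate using Km 21.5 µM.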
# Cathepsin B = Cathepsin B (Homo sapiens, UniProt P07858); test: Inhibition of human cathepsin B
# Rhodesain = Rhodesain (Trypanosoma brucei rhodesiense, UniProt Q95PM0); test: Inhibition of Trypanosoma brucei rhodesiense rhodesain
# Procedure, shortened: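 Continuous fluorometric progress-curve assay in 100 mM sodium acetate, pH 5.5, with 10 mM DTT. Substrate is Cbz-Phe-Arg-AMC (40 or 10, depending on enzyme). Inhibitors come from DMSO stocks, at increasing concentrations up to 100. AMC read at ex 365/em 460 nm, each assay run twice. Kiapp is taken from a Dixon plot and corrected to zero substrate with Km to give Ki.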
# Rhodesain, sequence (Q95PM0 whole entry): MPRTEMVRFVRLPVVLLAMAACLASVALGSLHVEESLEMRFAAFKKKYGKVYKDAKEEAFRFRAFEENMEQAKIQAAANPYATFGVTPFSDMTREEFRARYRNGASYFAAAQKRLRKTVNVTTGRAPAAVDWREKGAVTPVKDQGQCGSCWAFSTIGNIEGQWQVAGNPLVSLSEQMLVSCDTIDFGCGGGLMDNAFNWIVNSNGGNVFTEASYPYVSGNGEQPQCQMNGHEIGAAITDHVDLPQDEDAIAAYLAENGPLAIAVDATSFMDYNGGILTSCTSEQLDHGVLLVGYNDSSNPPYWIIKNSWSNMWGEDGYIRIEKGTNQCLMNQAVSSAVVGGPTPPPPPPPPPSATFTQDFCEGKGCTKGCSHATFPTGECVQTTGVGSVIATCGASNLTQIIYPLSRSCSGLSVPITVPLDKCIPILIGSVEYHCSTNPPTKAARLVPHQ
# Procathepsin L, sequence (P07711 whole entry): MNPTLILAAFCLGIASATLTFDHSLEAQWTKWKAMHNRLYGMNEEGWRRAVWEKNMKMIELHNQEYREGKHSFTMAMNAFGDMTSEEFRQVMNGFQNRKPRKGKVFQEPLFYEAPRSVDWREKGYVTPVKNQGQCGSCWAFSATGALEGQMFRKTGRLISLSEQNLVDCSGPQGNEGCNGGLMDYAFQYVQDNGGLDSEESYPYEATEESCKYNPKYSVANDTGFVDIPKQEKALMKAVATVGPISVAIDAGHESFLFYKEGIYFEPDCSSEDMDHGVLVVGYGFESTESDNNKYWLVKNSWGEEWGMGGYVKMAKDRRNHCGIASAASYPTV
Structure (SMILES),Ki (Procathepsin L),IC50 (Plasmodium falciparum),Ki [1],Ki (Cathepsin B; read-out: Ki),Ki (Rhodesain; read-out: Ki),Ki (Cathepsin B),Ki (Rhodesain)
CC(=O)Oc1cc2cc3c(cc2c(-c2ccc(N)cc2)n1)OCO3,13.6 µM,58.8 µM,19.7 µM,6.7 µM,38.3 µM,–,–
COc1ccc(-c2c3cc4c(cc3cc(=O)n2NC(=O)OC(C)(C)C)OCO4)cc1,4.1 µM,7.7 µM,24.4 µM,7.5 µM,19.4 µM,–,–
CCOC(=O)Nn1c(-c2ccc(OC)cc2)c2cc3c(cc2cc1=O)OCO3,7.7 µM,8.4 µM,62.7 µM,16.7 µM,9.4 µM,–,–
COc1ccc(-c2c3cc4c(cc3cc(=O)n2NC(=O)Nc2ccc(C(C)=O)cc2)OCO4)cc1,2.1 µM,11.8 µM,5.9 µM,3.7 µM,14 µM,–,–
COc1ccc(-c2c3cc(OC)c(OC)cc3cc(=O)n2NC(=O)OC(C)(C)C)cc1,39.7 µM,9.3 µM,40.3 µM,–,–,Not Active,Not Active
COc1ccc(-c2c3cc4c(cc3cc(=O)n2NC(=O)Nc2ccc(SC)cc2)OCO4)cc1,0.85 µM,> 100 µM,6.5 µM,4 µM,18.7 µM,–,–
COc1ccc(-c2c3cc4c(cc3cc(=O)n2N)OCO4)cc1,7 µM,25.5 µM,15 µM,16.3 µM,6.3 µM,–,–
COc1ccc(-c2c3cc(OCc4ccccc4)c(OCc4ccccc4)cc3cc(=O)n2N)cc1,4.2 µM,16.9 µM,2.3 µM,3.3 µM,4 µM,–,–
Cc1cc2cc3c(cc2c(-c2ccc(N)cc2)n1)OCO3,8.7 µM,38.8 µM,7.3 µM,6.9 µM,19.4 µM,–,–
CC(C)C[C@H](NC(=O)[C@H]1O[C@@H]1C(=O)O)C(=O)NCCCCN=C(N)N [E-64],–,–,0.29 µM,16 µM,–,–,–
